MC4R barr agon – activates human MC4R beta-arrestin recruitment | 360,000 tested, 0.98% active | activation, % at 8.9 µM | U2OS MC4R beta-arrestin complementation, luminescence; percent of melanotan II response, DMSO zero | AID 540308 | P32245;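 active = activation above a per-plate cutoff, the mean activation of sample wells on that plate plus 3 SD, cut at about 8% in these data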
AI-2 QS modul – modulates the Vibrio harveyi AI-2 quorum sensing system; activity change, % at 7.5 µM; Vibrio harveyi JMH597 AI-2 luminescence/OD600 ratio, 9 h; stronger effect = lower value; strain lacks LuxN and CqsS sensors; 0 = neutral-control median; AID 2094; 300,000 tested, 0.4% active; in the data active = activity change below about -75%, passing the limit was not always enough;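 also: luminescence divided by OD600 gain over 9 h not by final OD600 alone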
NTR1 agonist – NTR1 (human) agonism | activation, % at 20 µM | AID 493036 | NTR1-U2OS beta-arrestin-GFP spot imaging, agonist mode | P30989 | 330,000 tested, 0.17% active;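 active = activation at or above 40% of the spot to cytoplasm intensity ratio, with at least 20 cells analyzed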;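 also: 0% = DMSO without peptide and 100% = 100 nM NTR1 peptide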
Target sequence (P30989 whole entry, looked up): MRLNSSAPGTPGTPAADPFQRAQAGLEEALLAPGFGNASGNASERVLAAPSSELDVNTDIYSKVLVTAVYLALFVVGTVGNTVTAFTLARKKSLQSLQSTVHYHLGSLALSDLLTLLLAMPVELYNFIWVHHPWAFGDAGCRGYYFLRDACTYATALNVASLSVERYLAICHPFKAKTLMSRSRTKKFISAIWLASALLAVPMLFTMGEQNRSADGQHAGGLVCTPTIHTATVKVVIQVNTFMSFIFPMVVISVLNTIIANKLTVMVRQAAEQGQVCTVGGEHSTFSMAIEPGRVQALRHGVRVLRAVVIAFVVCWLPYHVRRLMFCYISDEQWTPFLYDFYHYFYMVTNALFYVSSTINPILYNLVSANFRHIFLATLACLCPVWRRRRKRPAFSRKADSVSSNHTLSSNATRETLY
MC4R antagonist – antagonists of human melanocortin 4 receptor (MC4R). 360,000 tested, 0.48% active. inhibition, % at 6.5 µM. AID 540295. MC4R-expressing cells, MTII-stimulated cAMP, LANCE TR-FRET. P32245;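 active = inhibition above its plate's cutoff, the mean of tested wells on that plate plus 3 SD, cut at about 29% in these data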;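 also: 0% = Melanotan II alone and 100% = Melanotan II plus saturating MCL0020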
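Material: U2OS-MC4R stable cell line | Reagent: Melanotan II challenge after compound preincubation | Doses: One concentration, 6.5 µM nominal | Incubation: 30-min compound preincubation, 1-h Melanotan II challenge, 1-h detection, room temperature | Signal: TR-FRET cAMP assay | Replicates: One well per compound, no replicates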
Starred values were filed as active, the others as inactive. Sampled rows, rich in hits. Any-hit rate of the full collection: about 1.8%.

How did O=C(Nc1ccc2nc3n(c(=O)c2c1)CCCCC3)C(=O)N1CCN(c2ccccc2)CC1 do in these assays?
MC4R barr agon: 0.3; AI-2 QS modul: 34.7; NTR1 agonist: 3.0; MC4R antagonist: 10.7

How did O=C1N/C(=C/c2cccn2-c2ccc(F)cc2)C(=O)N1Cc1ccccc1F do in these assays?
MC4R barr agon: 7.7; AI-2 QS modul: 15.0; NTR1 agonist: 4.6; MC4R antagonist: -5.1

What do the screens show for `Cc1nc2ccccc2c2oc(C(=O)Nc3ccc4c(c3)OCCO4)cc12`?
MC4R barr agon: 4.0; AI-2 QS modul: 36.8; NTR1 agonist: 6.7; MC4R antagonist: 11.7

How did COc1cc(/C=N/NC(N)=S)cc(Br)c1OCc1ccccc1F do in these assays?
MC4R barr agon: 10.5*; AI-2 QS modul: 53.7; NTR1 agonist: 39.0; MC4R antagonist: 12.6

Results for O=c1cc(-c2c(F)c(F)c(F)c(F)c2F)oc2ccccc12 ?
MC4R barr agon: -1.4; AI-2 QS modul: 42.8; NTR1 agonist: 0.6; MC4R antagonist: 10.8

What do the screens show for `COc1ccc(/C=N/NC2=NS(=O)(=O)c3ccccc32)cc1`?
MC4R barr agon: 1.1; AI-2 QS modul: 24.0; NTR1 agonist: 0.4; MC4R antagonist: 10.8

How did Cc1cc(C)n2nc(SCC(=O)N3CCN(c4ccccc4)CC3)nc2n1 do in these assays?
MC4R barr agon: -0.5; NTR1 agonist: -0.5; MC4R antagonist: -0.1

How did FC(F)(F)c1cccc(N2CCN(C(=S)NC3CCCC3)CC2)c1 do in these assays?
MC4R barr agon: 8.3*; AI-2 QS modul: -3.9; NTR1 agonist: 2.2; MC4R antagonist: 10.7

Results for CN(C)c1ccc(S(=O)(=O)c2ccc(Cl)cc2)cc1 ?
MC4R barr agon: 8.3*; AI-2 QS modul: 32.9; NTR1 agonist: -0.4; MC4R antagonist: -4.8

What do the screens show for `CC1(c2ccc(OC(F)F)cc2)NC(=O)N(CC(=O)Nc2ccc(OC(F)F)cc2)C1=O` (stereo not given)?
MC4R barr agon: -0.5; AI-2 QS modul: -92.6*; NTR1 agonist: 5.2; MC4R antagonist: 8.8

How did Cn1cnc(S(=O)(=O)NCc2ccc(Br)cc2)c1 do in these assays?
MC4R barr agon: -0.5; AI-2 QS modul: 18.1; NTR1 agonist: 1.0; MC4R antagonist: 13.5

What do the screens show for `COc1ccc(CC(=O)Nc2cc(Cl)ccc2O)cc1`?
MC4R barr agon: 1.0; AI-2 QS modul: -94.1*; NTR1 agonist: -0.4; MC4R antagonist: 6.0

How did CC(C)(C)OC(=O)C[C@H]1C/C=C\C[C@@H](CC(=O)N[C@@H](CO)Cc2ccccc2)C(=O)N2CCC[C@@H]2COC1=O do in these assays?
MC4R barr agon: -1.8; NTR1 agonist: 2.0; MC4R antagonist: 2.8

How did Cc1ccc(C(=O)NCC(=O)OC2CCCCC2=O)cc1C (stereo not given) do in these assays?
MC4R barr agon: -1.6; NTR1 agonist: 4.0; MC4R antagonist: 8.2

How did O=C(CC1CC2CCC1C2)OCC(=O)c1c[nH]c2ccccc12 (stereo not given) do in these assays?
MC4R barr agon: 2.4; AI-2 QS modul: -83.9*; NTR1 agonist: 2.5; MC4R antagonist: 7.6

Results for CCOc1ccc(-c2[nH]ncc2-c2ccc(OC)c(OC)c2)c(O)c1 ?
MC4R barr agon: -0.6; NTR1 agonist: 2.2; MC4R antagonist: -10.5

Results for Cc1ccccc1NC(=O)CCC(=O)N/N=C/c1cc([N+](=O)[O-])ccc1O ?
MC4R barr agon: 0.1; AI-2 QS modul: -109.4*; NTR1 agonist: 0.8; MC4R antagonist: 3.8

What do the screens show for `Cc1nc(C(N)=O)c(N)n1CCc1ccccc1`?
MC4R barr agon: -2.0; AI-2 QS modul: 5.5; NTR1 agonist: 1.3; MC4R antagonist: -1.6

How did CCOc1ccc(NC(=O)COc2nsnc2N2CCCCC2)cc1 do in these assays?
MC4R barr agon: 9.0*; AI-2 QS modul: 24.7; NTR1 agonist: 13.5; MC4R antagonist: -2.1

What do the screens show for `Nc1nc2ccc(Oc3ccccc3)cc2s1`?
MC4R barr agon: -0.5; AI-2 QS modul: -80.8*; MC4R antagonist: 9.6

What do the screens show for `N#CCC(CNc1ncc(C(F)(F)F)cc1Cl)OC(=O)c1cccc([N+](=O)[O-])c1` (stereo not given)?
MC4R barr agon: 9.1*; AI-2 QS modul: 8.0; NTR1 agonist: 4.0; MC4R antagonist: -0.7

What do the screens show for `COc1cccc2sc(N(CCCN(C)C)C(=O)c3ccc(S(=O)(=O)N4CCc5ccccc5C4)cc3)nc12`?
MC4R barr agon: 9.0*; AI-2 QS modul: 14.0; NTR1 agonist: 3.5; MC4R antagonist: -4.2

How did CN(C)c1ccc(NS(=O)(=O)c2ccc(Cl)cc2)cc1 do in these assays?
MC4R barr agon: 0.1; AI-2 QS modul: -7.7; NTR1 agonist: 0.3; MC4R antagonist: 13.3

Results for Cc1ccnc(Nc2nc(-c3ccc(Cl)cc3)cs2)c1 ?
MC4R barr agon: 0.6; NTR1 agonist: 9.9; MC4R antagonist: 10.8

What do the screens show for `COc1ccc(CNC(=O)COC(=O)c2cc(-c3ccc(Cl)s3)nc3ccccc23)cc1`?
MC4R barr agon: 9.2*; AI-2 QS modul: -0.6; NTR1 agonist: 2.5; MC4R antagonist: 0.5

How did CC(=O)N[C@H]1[C@H]([C@H](O)[C@H](O)CO)O[C@](O)(C(=O)O)C[C@@H]1O do in these assays?
MC4R barr agon: 0.1; MC4R antagonist: 3.8

What do the screens show for `O=C(Cn1cc(C(F)(F)F)ccc1=O)N/N=C/c1ccc(O)cc1`?
MC4R barr agon: 1.3; AI-2 QS modul: 14.1; NTR1 agonist: 0.8; MC4R antagonist: 20.9

How did CCOc1ccc(NC(=O)c2cccc(NC(C)=O)c2)cc1S(=O)(=O)N1CCCC1 do in these assays?
MC4R barr agon: -1.4; NTR1 agonist: 0.9; MC4R antagonist: -1.8

How did O=C(COc1ccccc1)Nc1nnc(-c2ccc(Cl)s2)o1 do in these assays?
MC4R barr agon: -1.1; AI-2 QS modul: -87.0*; NTR1 agonist: -0.1; MC4R antagonist: 4.4

What do the screens show for `CCNC(=O)NC(=O)CSc1ccc(S(=O)(=O)N(C)C2CCCCC2)cn1`?
MC4R barr agon: -1.4; NTR1 agonist: -0.9; MC4R antagonist: 4.5

How did O=C(CS(=O)(=O)c1ccccc1Cl)N1CCOCC1 do in these assays?
MC4R barr agon: -0.7; AI-2 QS modul: 5.3; NTR1 agonist: -0.8; MC4R antagonist: 15.1

Results for CC(C)(C)c1ccc(OCc2cnc(Cl)s2)cc1 ?
MC4R barr agon: 9.3*; AI-2 QS modul: -8.5; NTR1 agonist: 6.4; MC4R antagonist: 26.7

How did COc1cc(C2CC(c3cccs3)=NN2C(=O)CCl)ccc1OC(F)F (stereo not given) do in these assays?
MC4R barr agon: 21.6*; AI-2 QS modul: 10.9; NTR1 agonist: 26.7; MC4R antagonist: 26.1

What do the screens show for `CCCCCc1ccc(-c2ccc(/C=C/C(=O)O)cc2)nc1`?
MC4R barr agon: 0.6; AI-2 QS modul: -89.4*; NTR1 agonist: -1.1; MC4R antagonist: 12.1

Results for CCOc1cc(/C=N/NC(N)=S)cc(Br)c1OCc1ccccc1C ?
MC4R barr agon: 3.4; AI-2 QS modul: 13.6; NTR1 agonist: 42.1*; MC4R antagonist: 4.7

What do the screens show for `COc1ccc(/C=N/OCC(=O)OCC(=O)N(C)c2ccccc2)cc1`?
MC4R barr agon: -2.6; AI-2 QS modul: -39.9; NTR1 agonist: -1.3; MC4R antagonist: 5.1

What do the screens show for `Cc1c(C(=O)Nc2ccc(S(=O)(=O)N(C)C3CCN(C)CC3)cc2)oc2c(Cl)cccc12`?
MC4R barr agon: 6.3; AI-2 QS modul: 6.4; NTR1 agonist: 17.1; MC4R antagonist: -2.1

Screening results (PubChem)
